Values after ≈ are worked out from the molar mass of the structure shown. Active and inactive are the calls of the source. The calls are words filed in the database; no cut-off is given here.
Columns and labels:
Staphylococcus aureus [1] = assay: Antibacterial activity against vancomycin-resistant Staphylococcus aureus HIP11714 assessed as inhibition of bacterial growth incubated for 20 hrs by broth microdilution method; assay type: functional; details: HIP11714, 20 h
Summary of the method: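 Broth microdilution: 0.5 McFarland suspension from an overnight culture, diluted 1:100 in cation-adjusted Mueller Hinton broth (CAMHB), given serial dilutions of test agent for 20 h at 37 °C. MIC is the lowest concentration with no visible growth.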

Staphylococcus aureus [2] = assay: Ration of MBC to MIC against Vancomycin-resistant Staphylococcus aureus HIP11714; assay type: functional
Summary of the method: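 For MBC, 5 μL from each well was spotted on agar and incubated overnight; MBC is the lowest concentration with no visible growth. Ratio taken as MBC over MIC.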

Staphylococcus aureus [3] = assay: Antibacterial activity against methicillin-susceptible Staphylococcus aureus ATCC 25923 in presence of 10% v/v serum; assay type: functional
Staphylococcus aureus [4] = assay: Bacteriostatic activity against methicillin-susceptible Staphylococcus aureus ATCC 25923 assessed as reduction in colony forming unit at 1 times of MIC measured up to 4 hrs by time kill assay; assay type: functional, organism-based; details: time hrs <=4
Summary of the method: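 Time-kill: a 1:100 dilution of 0.5 McFarland S. aureus […] suspension was exposed to 0, 1 and 4× MIC. At 0, 1, 2 and 4 h, samples were serially diluted in PBS and plated on MHA. CFU were counted after 30 h incubation.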

Structure (SMILES): CCCCCCCCSSc1ccccn1
- MIC (Staphylococcus aureus [1]): 6.25 µM (≈ 1.6 µg/mL)
- Ratio (Staphylococcus aureus [2]): >8
- MIC (Staphylococcus aureus [3]): 25 µM
- Activity (Staphylococcus aureus [4]): Active

— ChEMBL document CHEMBL4715813, “Allicin-inspired pyridyl disulfides as antimicrobial agents for multidrug-resistant Staphylococcus aureus” (Eur J Med Chem, 2018)
